The molecules below were run against Muscarinic acetylcholine receptor M4 (Rattus norvegicus) (UniProt P08485) (assay: ACh potentiation at rat M4, late-stage follow-up, counter-screen for M4 PAM project, CHO Gqi5 cells, calcium (AID 588751)). Details: calcium fluorescence, ACh EC20.
Method in brief: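 System – CHO cells stably co-expressing rat M4 receptor and chimeric Gqi5 · Schedule – 144 s compound, 86 s between ACh additions, 37 °C · Signal – kinetic calcium fluorescence with Fluo-4 dye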

Muscarinic acetylcholine receptor M4 (Rattus norvegicus), sequence (P08485 whole entry, looked up): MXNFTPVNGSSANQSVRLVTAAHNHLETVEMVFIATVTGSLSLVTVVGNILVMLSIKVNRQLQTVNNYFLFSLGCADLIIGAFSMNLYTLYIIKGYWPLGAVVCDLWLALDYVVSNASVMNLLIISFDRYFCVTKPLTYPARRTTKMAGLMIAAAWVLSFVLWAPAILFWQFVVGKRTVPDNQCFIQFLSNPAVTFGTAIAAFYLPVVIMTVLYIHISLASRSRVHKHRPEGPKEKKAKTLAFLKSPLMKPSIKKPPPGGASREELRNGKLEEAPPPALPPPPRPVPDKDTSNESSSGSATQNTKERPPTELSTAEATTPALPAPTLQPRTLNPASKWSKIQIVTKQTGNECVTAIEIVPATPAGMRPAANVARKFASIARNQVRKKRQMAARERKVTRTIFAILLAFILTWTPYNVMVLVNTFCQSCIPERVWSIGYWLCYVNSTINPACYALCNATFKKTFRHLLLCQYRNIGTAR

Question: How did the EC50 turn out when `Cc1nc2sc(C(=O)NC3CC3)c(N)c2c(C)c1Cl` was run?
Answer: Its EC50 is 151 nM.

Question: `Cc1nc2sc(C(=O)NCc3ccncc3)c(N)c2c(C)c1Cl` was tested. Which EC50 did it give?
Answer: Its EC50 is 173 nM.

Question: Which EC50 does the source give for `Cc1nc2sc(C(=O)NCc3ccccc3)c(N)c2c(C)c1Cl` here?
Answer: Its EC50 is 126 nM.

Question: Which EC50 does the source give for `Cc1nc2sc(C(=O)NCc3cccc(F)c3F)c(N)c2c(C)c1Cl` here?
Answer: Its EC50 is 114 nM.

Question: For `Cc1nc2sc(C(=O)NCc3nccs3)c(N)c2c(C)c1Cl`, which EC50 is on record?
Answer: The EC50 was 187 nM.

Question: Which EC50 does the source give for `Cc1nc2sc(C(=O)NCc3ccncn3)c(N)c2c(C)c1Cl` here?
Answer: The EC50 was 527 nM.

Question: For `Cc1nc2sc(C(=O)NCCc3ccncc3)c(N)c2c(C)c1Cl`, which EC50 is on record?
Answer: Its EC50 is 229 nM.

Question: Which EC50 does the source give for `Cc1nc2sc(C(=O)NCc3ccc4c(c3)OCO4)c(N)c2c(C)c1Cl` here?
Answer: Its EC50 is 61.6 nM.

Question: With `Cc1nc2sc(C(=O)NCc3cccnc3)c(N)c2c(C)c1Cl` as the molecule, how does the EC50 read?
Answer: The EC50 was 272 nM.

— PubChem BioAssay AID588751 (Vanderbilt Specialized Chemistry Center, 2011)
